Data from ChEMBL document CHEMBL1949575, “Sclareol exhibits anti-inflammatory activity in both lipopolysaccharide-stimulated macrophages and the λ-carrageenan-induced paw edema model” (J Nat Prod, 2012).
Converted amounts (≈) assume the structure as drawn. The source made the active and inactive calls. The rule behind the calls is not given here.

Experiments:
RAW264.7 [1] = assay: Antiinflammatory activity in mouse RAW264.7 cells assessed as inhibition of LPS-induced nitric oxide production treated 1 hr before LPS challenge measured after 24 hrs by Griess method; assay type: functional, cell-based
Method in brief: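 RAW264.7 cells preincubated 1 h with drug at 0, 1, 5 or 10 μg/mL, then co-treated with 100 ng/mL LPS at 37 °C for 24 h. Culture medium mixed 1:1 with Griess reagent (1% sulfanilamide, 0.1% naphthyl ethylenediamine, 5% phosphoric acid), 10 min at room temperature, absorbance 540 nm against a nitrite standard curve.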

RAW264.7 [2] = assay: Cytotoxicity against LPS-stimulated mouse RAW264.7 cells assessed as cell viability at 10 ug/ml treated 1 hr before LPS challenge measured after 24 hrs by MTT assay; assay type: cell-based; conditions: raw264.7, 24 h
Method in brief: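 RAW264.7 cells (2 × 10^5/well) grown 1 day to near confluence, pretreated 1 h with drug (0−10 μg/mL), then co-stimulated with 100 ng/mL LPS for 24 h. After DPBS washes, cells got 0.5 mg/mL MTT for 2 h at 37 °C, then DMSO for 30 min, and absorbance was read at 570 nm.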

[3] = Cytotoxicity against human leukemia cells; assay type: functional, cell-based; conditions: Leukemia cell
[4] = Cytotoxicity against human breast cancer cells; assay type: functional, cell-based; conditions: Cancer cell lines
HCT-116 = assay: Cytotoxicity against human HCT116 cells; assay type: functional, cell-based
PBMC = assay: Cytotoxicity against human PBMC; assay type: cell-based
RAW264.7 [5] = assay: Antiinflammatory activity in mouse RAW264.7 cells assessed as inhibition of LPS-induced iNOS expression at 5 to 10 ug/ml by Western blotting; assay type: functional, cell-based
Method in brief: (§1)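 RAW264.7 macrophages in DMEM with 10% FBS were pretreated 1 h with drug (0−10 μg/mL), then co-stimulated with 100 ng/mL LPS for 24 h. Lysates (ice-cold Triton lysis buffer, pH 7.9) were blotted for iNOS or COX-2, with about 30 μg protein per lane and ECL detection. Bands normalized to β-actin, expressed relative to the LPS-only group as 100%.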

RAW264.7 [6] = assay: Antiinflammatory activity in mouse RAW264.7 cells assessed as inhibition of LPS-induced COX2 expression at 5 to 10 ug/ml by Western blotting; assay type: functional, cell-based; method in brief: as §1
Mus musculus [7] = assay: Antiinflammatory activity in ICR mouse assessed as inhibition of carrageenan-induced paw edema at 10 mg/kg, ip administered 30 mins before carrageenan challenge measured after 3 hrs by plethysmometer analysis; assay type: functional, organism-based; design: dose 10 mg/kg
Method in brief: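 Male ICR mice (n = 6) received saline, indomethacin 10 mg/kg or drug i.p. 30 min before 50 μL of 1% carrageenan in the right hind paw. Paw volume was read by plethysmometer immediately and at 1−5 h. Swelling was expressed as the ratio of right paw volume after carrageenan to volume before.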

Mus musculus [8] = assay: Antiinflammatory activity in ICR mouse assessed as inhibition of carrageenan-induced nitric oxide level in paw serum at 1 to 10 mg/kg, ip administered 30 mins before carrageenan challenge measured after 5 hrs by Griess method; assay type: functional, organism-based
Method in brief: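 Mice pretreated i.p. 30 min before intraplantar 1% carrageenan; samples taken 5 h after injection. Homogenates diluted fourfold in water, deproteinized with zinc sulfate to a final 15 mg/mL, centrifuged at 10000g for 5 min. Supernatant mixed 1:1 with Griess reagent, 10 min at room temperature, A540. Nitrite quantified against a sodium nitrite standard curve.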

Mus musculus [9] = assay: Antiinflammatory activity in ICR mouse assessed as inhibition of carrageenan-induced malondialdehyde level in paw serum at 1 mg/kg, ip administered 30 mins before carrageenan challenge measured after 5 hrs by TRARS method; assay type: functional, organism-based; design: dose 1 mg/kg
Method in brief: (§2)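 Carrageenan (1%, 50 μL intraplantar) given to ICR mice 30 min after i.p. dosing; right hind paws dissected at end and kept at −80 °C. Malondialdehyde measured by thiobarbituric acid reaction under acidic high-temperature conditions, red TBARS complex read at 532 nm.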

Mus musculus [10] = assay: Antiinflammatory activity in ICR mouse assessed as inhibition of carrageenan-induced iNOS protein expression in paw at 10 mg/kg, ip administered 30 mins before carrageenan challenge by Western blotting relative to control; assay type: functional; conditions: route intraperitoneal
Method in brief: (§3)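 Male ICR mice (18−25 g, n = 6 per group) given drug or saline i.p. 30 min before 50 μL of 1% carrageenan into the right hind paw plantar side. Paw soft tissue was homogenized in CHAPS buffer with protease inhibitors. About 30 μg protein run on 10% SDS-PAGE, immunoblotted for iNOS or COX-2, ECL detection, normalized to β-actin. Indomethacin 10 mg/kg as positive control.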

Mus musculus [11] = assay: Antiinflammatory activity in ICR mouse assessed as inhibition of carrageenan-induced COX2 protein expression in paw at 10 mg/kg, ip administered 30 mins before carrageenan challenge by Western blotting relative to control; assay type: functional; conditions: route intraperitoneal; method in brief: as §3
Mus musculus [12] = assay: Antiinflammatory activity in ICR mouse assessed as inhibition of carrageenan-induced neutrophil infiltration in paw at 10 mg/kg, ip administered 30 mins before carrageenan challenge; assay type: functional, organism-based; design: dose 10 mg/kg
Mus musculus [13] = assay: Antiinflammatory activity in ICR mouse assessed as inhibition of carrageenan-induced malondialdehyde level in paw at 10 mg/kg, ip administered 30 mins before carrageenan challenge by TRARS method; assay type: functional, organism-based; design: dose 10 mg/kg; method in brief: as §2
Mus musculus [14] = assay: Antiinflammatory activity in ICR mouse assessed as inhibition of carrageenan-induced decrease in CAT activity in liver at 5 mg/kg, ip administered 30 mins before carrageenan challenge measured after 5 hrs; assay type: functional, organism-based; design: dose 5 mg/kg
Method in brief: (§4)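 Liver catalase, SOD and GPx activities determined 5 h after intrapaw carrageenan in ICR mice given drug i.p. 30 min beforehand. Indomethacin 10 mg/kg as positive control.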

Mus musculus [15] = assay: Antiinflammatory activity in ICR mouse assessed as inhibition of carrageenan-induced decrease in SOD activity in liver at 5 mg/kg, ip administered 30 mins before carrageenan challenge measured after 5 hrs; assay type: functional, organism-based; design: dose 5 mg/kg; method in brief: as §4
Mus musculus [16] = assay: Antiinflammatory activity in ICR mouse assessed as inhibition of carrageenan-induced decrease in GPx activity in liver at 5 mg/kg, ip administered 30 mins before carrageenan challenge measured after 5 hrs; assay type: functional, organism-based; design: dose 5 mg/kg; method in brief: as §4
Mus musculus [17] = assay: Antiinflammatory activity in ICR mouse assessed as inhibition of carrageenan-induced TNFalpha level in paw serum at 5 to 10 mg/kg, ip administered 30 mins before carrageenan challenge measured after 5 hrs by ELISA
Mus musculus [18] = assay: Antiinflammatory activity in ICR mouse assessed as inhibition of carrageenan-induced decrease in CAT activity in liver at 10 mg/kg, ip administered 30 mins before carrageenan challenge measured after 5 hrs; assay type: functional, organism-based; design: dose 10 mg/kg; method in brief: as §4
Mus musculus [19] = assay: Antiinflammatory activity in ICR mouse assessed as inhibition of carrageenan-induced decrease in SOD activity in liver at 10 mg/kg, ip administered 30 mins before carrageenan challenge measured after 5 hrs; assay type: functional, organism-based; design: dose 10 mg/kg; method in brief: as §4
Mus musculus [20] = assay: Antiinflammatory activity in ICR mouse assessed as inhibition of carrageenan-induced decrease in GPx activity in liver at 10 mg/kg, ip administered 30 mins before carrageenan challenge measured after 5 hrs; assay type: functional, organism-based; design: dose 10 mg/kg; method in brief: as §4
Mus musculus [21] = assay: Antiinflammatory activity in ICR mouse assessed as inhibition of carrageenan-induced TNFalpha level in paw serum at 10 mg/kg, ip administered 30 mins before carrageenan challenge measured after 5 hrs by ELISA; assay type: functional, organism-based; design: dose 10 mg/kg
Method in brief: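 ICR mice (n = 6) dosed i.p. 30 min before intraplantar 1% carrageenan; blood collected at sacrifice and stored at −80 °C. Serum TNF-α quantified by commercial ELISA, reported in pg/mL from the standard-curve regression. Indomethacin 10 mg/kg as reference.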

Mus musculus [22] = assay: Antiinflammatory activity in ICR mouse assessed as inhibition of carrageenan-induced malondialdehyde level in paw serum at 10 mg/kg, ip administered 30 mins before carrageenan challenge measured after 5 hrs by TRARS method; assay type: functional, organism-based; design: dose 10 mg/kg; method in brief: as §2

## C=C[C@](C)(O)CC[C@@H]1[C@@]2(C)CCCC(C)(C)[C@@H]2CC[C@@]1(C)O [SCLAREOL]
RAW264.7 [1]
  inhibition: Dose-dependent effect
RAW264.7 [2]
  Activity: Non-toxic
[3]
  IC50: 6 µg/mL (≈ 19.4 µM)
[4]
  IC50: 7 µg/mL (≈ 22.7 µM)
HCT-116
  IC50: 10.6 µg/mL (≈ 34.4 µM)
PBMC
  IC50: 10.7 µg/mL (≈ 34.7 µM)
RAW264.7 [5]
  inhibition: Active
RAW264.7 [6]
  inhibition: Active
Mus musculus [7]
  inhibition: Active
Mus musculus [8]
  inhibition: Active
Mus musculus [9]
  inhibition: Active
Mus musculus [10]
  inhibition in vivo at 10 mg/kg: 69.6%
Mus musculus [11]
  inhibition in vivo at 10 mg/kg: 70.3%
Mus musculus [12]
  inhibition: Active
Mus musculus [13]
  inhibition: Active
Mus musculus [14]
  inhibition: Active
Mus musculus [15]
  inhibition: Active
Mus musculus [16]
  inhibition: Active
Mus musculus [17]
  inhibition: Active

## COc1ccc2c(c1)c(CC(=O)O)c(C)n2C(=O)c1ccc(Cl)cc1 [INDOMETHACIN]
Mus musculus [7]
  inhibition: Active
Mus musculus [10]
  inhibition in vivo at 10 mg/kg: 61.5%
Mus musculus [11]
  inhibition in vivo at 10 mg/kg: 58.1%
Mus musculus [12]
  inhibition: Active
Mus musculus [18]
  inhibition: Active
Mus musculus [19]
  inhibition: Active
Mus musculus [20]
  inhibition: Active
Mus musculus [21]
  inhibition: Active
Mus musculus [22]
  inhibition: Active
